In ChEMBL document CHEMBL1148708, “4-amino-5-substituted-3(2H)-pyridazinones as orally active antinociceptive agents: synthesis and studies on the mechanism of action” (2007) one finds Activity data, which are given here for 23 compounds.

Common to all, as to format: functional
Assay [1] is filed under the species Mus musculus. As to the kind of experiment: Effect on Swiss albino mouse assessed as decrease in number of falls in 30 sec after 45 mins of treatment by Rota-Rod test. The gist of the method:
(§1)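 Rotarod test in mice: falls from the rotating rod counted over 30 s, before treatment and at 15, 30 and 45 min after oral dosing. CMC vehicle controls.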
(In general: In the rotarod test animals must keep their balance on a rotating rod.)

The species entered for assay [2] is Rattus norvegicus. As to the kind of experiment: Increase in noradrenaline release in Sprague-Dawley rat cerebral cortex after 30 mins by microdialysis technique. The gist of the method:
(§2)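 Rat cerebral cortex microdialysis under chloral hydrate anesthesia (400 mg/kg) in a stereotaxic frame, using a vertical concentric probe perfused with solution containing MgCl₂ and 4 mM KCl. About 18 h after surgery, dialysate collected every 20 min and stored at -80 °C. Noradrenaline measured by HPLC with electrochemical detection. Release expressed against a baseline averaged from three samples taken just before drug dosing.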

Assay [3] is filed under the species Mus musculus. Nature of the assay: Antinociceptive activity in Swiss albino mouse assessed as reduction of number of writhing after 30 mins relative to control. The gist of the method: (§3)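 Writhing counted in the mouse abdominal constriction test after a chemical noxious stimulus. Compounds given per os 30 min before testing. Controls received CMC vehicle. Activity expressed as reduction in number of writhes versus controls.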
In general terms: Writhing tests count abdominal constrictions after an irritant is injected.

The species entered for assay [4] is Mus musculus. As to the kind of experiment: Effect on Swiss albino mouse assessed as decrease in number of falls in 30 sec after 15 mins of treatment by Rota-Rod test. The gist of the method: as §1
Assay [5] is filed under the species Mus musculus. Nature of the assay: Effect on Swiss albino mouse assessed as decrease in number of falls in 30 sec after 30 mins of treatment by Rota-Rod test. The gist of the method:
as §1

Assay [6] concerns Mus musculus. Nature of the assay: Antinociceptive activity in Swiss albino mouse assessed as reduction of number of writhing at 10 mg/kg, po after 30 mins relative to control. The gist of the method: as §3
The subject of assay [7] is Rattus norvegicus. Nature of the assay: Increase in noradrenaline release in Sprague-Dawley rat cerebral cortex at 10 mg/kg, po after 30 mins by microdialysis technique. The gist of the method: as §2
Assay [8] relates to Mus musculus. Nature of the assay: Effect on Swiss albino mouse assessed as decrease in number of falls in 30 sec at 10 mg/kg, po after 15 mins by Rota-Rod test. The gist of the method: as §1
Assay [9] has as its system Mus musculus. Nature of the assay: Effect on Swiss albino mouse assessed as decrease in number of falls in 30 sec at 10 mg/kg, po after 45 mins by Rota-Rod test. The gist of the method:
as §1

The subject of assay [10] is Mus musculus. Nature of the assay: Effect on Swiss albino mouse assessed as decrease in number of falls in 30 sec at 10 mg/kg, po after 30 mins by Rota-Rod test. The gist of the method:
as §1

For assay [11], the system named is Mus musculus. Nature of the assay: Antinociceptive activity in Swiss albino mouse assessed as number of writhing in presence of yohimbine at 10 mg/kg, po after 30 mins relative to control. The gist of the method: (§4)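 Mouse abdominal constriction (writhing) test with a chemical pain stimulus. Test drugs given orally 30 min before the test. Yohimbine given at 3 mg kg^-1 ip as α2-adrenoceptor antagonist pretreatment. Writhes counted and compared with CMC vehicle controls. Values are the mean of at least two experiments.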

Assay [12] has as its system Mus musculus. Nature of the assay: Effect on Swiss albino mouse assessed as decrease in number of falls in 30 sec at 3 mg/kg, po after 45 mins by Rota-Rod test. The gist of the method:
as §1

The test system of assay [13] is Mus musculus. Nature of the assay: Effect on Swiss albino mouse assessed as decrease in number of falls in 30 sec at 3 mg/kg, po after 30 mins by Rota-Rod test. The gist of the method: as §1
Assay [14] relates to Mus musculus. As to the kind of experiment: Effect on Swiss albino mouse assessed as decrease in number of falls in 30 sec at 3 mg/kg, po after 15 mins by Rota-Rod test. The gist of the method: as §1
The test system of assay [15] is Mus musculus. Nature of the assay: Antinociceptive activity in Swiss albino mouse assessed as reduction of number of writhing at 3 mg/kg, po after 30 mins relative to control. The gist of the method:
as §3

For assay [16], the system named is Mus musculus. Nature of the assay: Antinociceptive activity in Swiss albino mouse assessed as number of writhing in presence of yohimbine at 3 mg/kg, po after 30 mins relative to control. The gist of the method: as §4
Assay [17] relates to Mus musculus. As to the kind of experiment: Effect on Swiss albino mouse assessed as decrease in number of falls in 30 sec at 20 mg/kg, po after 45 mins by Rota-Rod test. The gist of the method:
as §1

The test system of assay [18] is Mus musculus. Nature of the assay: Effect on Swiss albino mouse assessed as decrease in number of falls in 30 sec at 20 mg/kg, po after 30 mins by Rota-Rod test. The gist of the method: as §1
Assay [19] concerns Mus musculus. As to the kind of experiment: Antinociceptive activity in Swiss albino mouse assessed as reduction of number of writhing at 20 mg/kg, po after 30 mins relative to control. The gist of the method:
as §3

For assay [20], the system named is Mus musculus. As to the kind of experiment: Effect on Swiss albino mouse assessed as decrease in number of falls in 30 sec at 20 mg/kg, po after 15 mins by Rota-Rod test. The gist of the method:
as §1

The test system of assay [21] is Mus musculus. Nature of the assay: Antinociceptive activity in Swiss Albino mouse assessed as number of writhing in presence of yohimbine at 20 mg/kg, po after 30 mins relative to control. The gist of the method: as §4
The test system of assay [22] is Mus musculus. As to the kind of experiment: Effect on Swiss albino mouse assessed as decrease in number of falls in 30 sec at 30 mg/kg, po after 30 mins by Rota-Rod test. The gist of the method: as §1
Assay [23] relates to Rattus norvegicus. As to the kind of experiment: Increase in noradrenaline release in Sprague-Dawley rat cerebral cortex at 30 mg/kg, po after 30 mins by microdialysis technique. The gist of the method:
as §2

Assay [24] has as its system Mus musculus. Nature of the assay: Antinociceptive activity in Swiss albino mouse assessed as number of writhing in presence of yohimbine at 30 mg/kg, po after 30 mins relative to control. The gist of the method:
as §4

Assay [25] has as its system Mus musculus. As to the kind of experiment: Antinociceptive activity in Swiss albino mouse assessed as reduction of number of writhing at 30 mg/kg, po after 30 mins relative to control. The gist of the method:
as §3

Assay [26] relates to Mus musculus. As to the kind of experiment: Effect on Swiss albino mouse assessed as decrease in number of falls in 30 sec at 30 mg/kg, po after 45 mins by Rota-Rod test. The gist of the method:
as §1

Assay [27] has as its system Mus musculus. As to the kind of experiment: Effect on Swiss albino mouse assessed as decrease in number of falls in 30 sec at 30 mg/kg, po after 15 mins by Rota-Rod test. The gist of the method:
as §1

For assay [28], the system named is Rattus norvegicus. As to the kind of experiment: Increase in noradrenaline release in Sprague-Dawley rat cerebral cortex at 3 mg/kg, po after 30 mins by microdialysis technique. The gist of the method:
as §2

The test system of assay [29] is Rattus norvegicus. As to the kind of experiment: Increase in noradrenaline release in Sprague-Dawley rat cerebral cortex at 20 mg/kg, po after 30 mins by microdialysis technique. The gist of the method:
as §2

In the case of `CC(=O)[O-].O=CC(O)C(O)C(O)C(O)CO.[Na+]` (stereo not given), the Activity in [1] is listed as 2.2; in assay [2], 100%; in assay [3], 33.2; in assay [4], 3.6; in [5], 3.
As for `Cc1nc(-c2c(-c3ccccc3)nn(C)c(=O)c2N)cs1`, the Activity in assay [6] came out at 14.7; in assay [7], 181.3%; in [8], 3.8; in assay [9], 2; in assay [10] it was 2.7; in assay [11], 33.6.
Take `C=Cc1c(-c2ccccc2)nn(C)c(=O)c1NCC`: the Activity in assay [12] came out at 1.9; in assay [13], 2.3; in assay [14] it was 3.4; in assay [15] it was 17.4; in [16], 28.1.
On to `C=Cc1c(-c2ccccc2)nn(CCCC)c(=O)c1NC`, for which the Activity came to 2.5 in assay [17]; 3.3 in assay [18]; 21.6 in assay [19]; 4 in [20]; 31.9 in assay [21].
As to `Cc1nn(C)c(=O)c(N)c1-c1ccn(C)n1`, the Activity in [22] amounted to 2.6; in assay [23], 188.5%; in assay [24] it was 31.7; in assay [25], 15.9; in assay [26], 1.8; in assay [27], 3.9.
Consider `Cn1nc(-c2ccccc2)c(-c2cc[nH]n2)c(N)c1=O`, for which the Activity in assay [28] stood at 168.4%; in assay [12], 2.3; in assay [13] it was 2.8; in assay [14], 3.7; in assay [15] it was 15.9; in assay [16] it was 26.5.
Regarding `C=Cc1c(-c2ccncc2)nn(CCCC)c(=O)c1N`, the Activity in assay [19] is 35.3; in assay [29], 97.5%.
The like results for `C=Cc1c(C)nn(CCCC)c(=O)c1N` were, in that order, 36.7 and 95.9%.
Take `C=Cc1c(-c2cccs2)nn(CCCC)c(=O)c1N`: the Activity in [19] is listed as 25.2.
In the case of `C=Cc1c(-c2ccc(F)cc2)nn(CCCC)c(=O)c1N`, in assay [19], the Activity came to 33.6.
Still for that read-out and setting: next, `C=Cc1c(-c2ccc(F)cc2)nn(C)c(=O)c1N`: 27.2.
Turning to `C=Cc1c(C2CCCC2)nn(C)c(=O)c1N`, the Activity in assay [6] came out at 27.7.
On to `C=Cc1c(C2CCCCC2)nn(C)c(=O)c1N`, for which the Activity in assay [6] came to 14.4; in assay [7], 182.1%; in [8], 4.1; in [9] it was 2.9; in assay [10], 3.4; in assay [11] it was 32.5.
In the case of `CCN(CC)c1c(-c2ccn(C)n2)c(-c2ccccc2)nn(C)c1=O`, the Activity in assay [19] is listed as 27.1.
In the case of `Cc1nnc(-c2c(-c3ccccc3)nn(C)c(=O)c2N)o1`, the Activity is listed as 1.5 in assay [12]; 2.3 in assay [13]; 2.7 in assay [14]; 19.5 in [15]; 34.2 in assay [16].
`C=Cc1c(-c2ccncc2)nn(C)c(=O)c1N`: the Activity worked out at 2.1 in assay [17]; 2.8 in assay [18]; 18.7 in [19]; 3.5 in assay [20]; 34.1 in assay [21].
On to `C=Cc1c(-c2ccc(Br)cc2)nn(C)c(=O)c1N`, for which the values for the Activity in assay [19] and in [29] were 35.7 and 107%, respectively.
As for `C=Cc1c(C)nn(C)c(=O)c1NC`, the Activity in assay [6] came out at 17.6; in [8], 3.7; in [9] it was 2; in assay [10] it was 2.5; in [11], 32.
For the compound `C=Cc1c(C)nn(C)c(=O)c1NCC`, the Activity in assay [6] was 16.8; in assay [7], 176.2%; in assay [8] it was 3.9; in assay [9], 2.5; in assay [10], 3.2; in [11], 29.
`Cn1ccc(-c2c(-c3ccccc3)nn(C)c(=O)c2N)n1`: the Activity turned out to be 190.1% in [28]; 2.3 in assay [12]; 3.1 in assay [13]; 4.2 in assay [14]; 13.6 in assay [15]; 31.1 in [16].
Regarding `CCNc1c(-c2ccn(C)n2)c(-c2ccccc2)nn(C)c1=O`, the Activity in assay [17] worked out at 2.1; in assay [18] it was 1.8; in [19], 14.1; in [20], 2.6; in [29], 173.7%; in assay [21], 29.6.
`C=Cc1c(-c2cccs2)nn(C)c(=O)c1N`: the Activity in assay [19] amounted to 30.2.
On to `COC(=O)[C@@H]1[C@H]2C[C@H]3c4[nH]c5ccccc5c4CCN3C[C@@H]2CC[C@@H]1O` [YOHIMBINE], for which the Activity in [16] turned out to be 31.7.
